Test results taken from ChEMBL document CHEMBL1128171, “A series of N4-imidoethyl derivatives of 1-(2,3-dihydro-1,4-benzodioxin-5-yl)piperazine as 5-HT1A receptor ligands: synthesis and structure-affinity relationships” (J Med Chem, 1995).

Key:
[1] = Ionisation constant of the compound; assay type: ADME
Procedure, shortened: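 Potentiometric titration at 37 °C (±1 °C) under nitrogen, using a glass pH electrode calibrated at pH 4, 7 and 9. 30 mg substance in 40 mL 0.1 M KCl in carbonate-free water, 0.002-0.005 M. Titrant 0.05 M NaOH added in 0.05 mL steps. pKa calculated from 5-15 curve points (pre-precipitation only) and averaged.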

[2] = target: T1, 5-hydroxytryptamine receptor 1A (Rattus norvegicus, UniProt P19327); assay: Inhibition of [3H]2-(di-N-propylamino)-8-hydroxytetralin binding to 5-HT1A receptor of rat frontal cortex homogenates; assay type: tissue-based
T1 sequence (P19327 whole entry): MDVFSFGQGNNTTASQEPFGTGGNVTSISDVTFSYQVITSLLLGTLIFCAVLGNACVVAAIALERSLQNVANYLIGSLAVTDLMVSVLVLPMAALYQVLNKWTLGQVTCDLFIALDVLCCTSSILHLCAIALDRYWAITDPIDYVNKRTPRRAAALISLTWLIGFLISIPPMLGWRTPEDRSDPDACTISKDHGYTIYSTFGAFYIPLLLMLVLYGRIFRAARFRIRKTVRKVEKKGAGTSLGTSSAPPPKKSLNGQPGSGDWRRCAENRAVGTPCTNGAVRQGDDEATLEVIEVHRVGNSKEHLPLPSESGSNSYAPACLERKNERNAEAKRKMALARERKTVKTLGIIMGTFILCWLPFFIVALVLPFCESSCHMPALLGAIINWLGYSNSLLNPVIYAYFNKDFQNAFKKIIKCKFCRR
Procedure, shortened: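 Rat frontal cortex homogenates incubated with [3H]-8-OH-DPAT at 37 °C, pH 7.7. Four to six drug concentrations, each in triplicate; three to six assays per value. IC50 for displacement of specific binding converted to Ki by Cheng–Prusoff using radioligand concentration and Kd. Reported as pKi.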

pKa [1] | Ki [2] | Compound
6.4 | 347 nM | O=C1CCCC(=O)N1CCN1CCN(c2cccc3c2OCCO3)CC1
6.42 | 4.68 nM | CC1(C)CC(=O)N(CCN2CCN(c3cccc4c3OCCO4)CC2)C(=O)C1
6.1 | 4.79 nM | Cc1ccc2c(c1)C(=O)N(CCN1CCN(c3cccc4c3OCCO4)CC1)C2=O
6.16 | 151 nM | CC1CC(=O)N(CCN2CCN(c3cccc4c3OCCO4)CC2)C1=O (configuration not stated)
5.9 | 977 nM | O=C1C=CC(=O)N1CCN1CCN(c2cccc3c2OCCO3)CC1
6.07 |  | O=C1C2CCCCC2C(=O)N1CCN1CCN(c2cccc3c2OCCO3)CC1 (configuration not stated)
6.3 | 63.1 nM | CC1=CC(=O)N(CCN2CCN(c3cccc4c3OCCO4)CC2)C1=O
6.16 | 110 nM | O=C1CCC(=O)N1CCN1CCN(c2cccc3c2OCCO3)CC1
6.05 | 10 nM | O=C1C2CC=CCC2C(=O)N1CCN1CCN(c2cccc3c2OCCO3)CC1 (configuration not stated)
6.3 | 6.46 nM | O=C1C2=C(CCCC2)C(=O)N1CCN1CCN(c2cccc3c2OCCO3)CC1
6.51 | 0.708 nM | O=C1CC2(CCCC2)CC(=O)N1CCN1CCN(c2cccc3c2OCCO3)CC1
 | 32.4 nM | O=C1c2ccccc2C(=O)N1CCN1CCN(c2cccc3c2OCCO3)CC1
